This is an account of results in the array DNA melting data of Ke et al. (doi:10.1101/2024.01.08.574731).

A short description of data set [1]: melting temperature; fluorescence melt of hairpins on a sequencing array, two-state fit, raised by 9.35 °C to match UV melts. The note with it: sodium 0.088 M. In outline: (§1)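 Melting temperature and folding enthalpy were obtained by bootstrapped two-state fitting. Fits used Cy3 fluorescence of library hairpins with annealed Cy3 and quencher oligos on a sequenced MiSeq flow cell, imaged in 50 mM Na-HEPES pH 8.0, 25 mM NaCl in 2.5 °C steps up to 60 °C and normalised to pre-quench Cy3 and control constructs. Four replicates were combined by inverse-variance weighting, and fitted temperatures were raised by 9.35 °C to match UV melts.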

Data set [2] can be described thus: folding enthalpy; higher = less favourable; fluorescence melt of hairpins on a sequencing array, two-state fit. The conditions noted are these: sodium 0.088 M. In outline:
as §1

For GCAATCGAAAGATCGTGC ((((((....)))..))), the Tm in data set [1] was determined as 28 °C. In data set [2], the folding enthalpy was -16.1 kcal/mol.

Take CGAGGGCGGAAACGCTCG (((..(((....)))))): the Tm in data set [1] amounted to 48.5 °C. Besides, the folding enthalpy in data set [2] is -16.9 kcal/mol.

For GTTTCCGAAAGGACAAAC ((((((....)))..))), the Tm in data set [1] was determined as 26.1 °C. In addition, the folding enthalpy in data set [2] was -9.58 kcal/mol.

GCTCACGAAAGTGGAGC ((((((....))).))): in data set [1], the Tm came to 59 °C. In data set [2], the folding enthalpy was -27.5 kcal/mol.

As for GGCCAGGGAAACCTAGCC (((.(((....))).))), the Tm in data set [1] came to 43.2 °C. In addition, the folding enthalpy in data set [2] is -28.4 kcal/mol.

As to GCCGAGCGAAAGCTAAGC ((..(((....)))..)), the Tm in data set [1] came to 40 °C. In addition, in data set [2], the folding enthalpy is -16.3 kcal/mol.

With GTTGTCGAAAGACTAAAC ((((((....)))..))), in data set [1], the Tm came to 29.5 °C. Besides, in data set [2], the folding enthalpy was -13.6 kcal/mol.

Consider GCAGTAGAAATACTGC ((((((....)))))), for which the Tm in data set [1] turned out to be 54.8 °C. In addition, in data set [2], the folding enthalpy was -34.6 kcal/mol.

Turning to GATCCACGTCTGGATC ((((((....)))))), in data set [1], the Tm worked out at 49.5 °C. The folding enthalpy in data set [2] was -38.3 kcal/mol.

Consider GAACGGACGAAAGTCTTC (((..(((....)))))), for which, in data set [1], the Tm amounted to 20.7 °C. In addition, in data set [2], the folding enthalpy was -7.13 kcal/mol.

As for GTAACCGGAAACGGTTAC (((((((....))))))), in data set [1], the Tm is 65.8 °C. Also, the folding enthalpy in data set [2] is -38.8 kcal/mol.

For GCCTGCGAAAGCATGGC ((((((....))).))), the Tm in data set [1] came to 65.8 °C. The folding enthalpy in data set [2] is -30.8 kcal/mol.

In the case of GTGCAAGGAAACCTGCAC (((((.(....).))))), in data set [1], the Tm is 51.4 °C. For the same sequence, the folding enthalpy in data set [2] is -35.9 kcal/mol.

For the sequence GCATACGAAAGTAGTGC ((((((....))).))), the Tm in data set [1] came out at 44.6 °C. For the same sequence, the folding enthalpy in data set [2] is -24.1 kcal/mol.

In the case of GTACGTCGAAAGACTAC (((.(((....)))))), the Tm in data set [1] came out at 41 °C. The folding enthalpy in data set [2] is -21.9 kcal/mol.

Regarding GTCACGCCGAAAGGCGAC (((..(((....)))))), in data set [1], the Tm stood at 32.1 °C. In addition, the folding enthalpy in data set [2] is -6.44 kcal/mol.

As to GGCACGGGAAACCGTGTC (.(((((....))))).), the Tm in data set [1] was 59.2 °C. In addition, the folding enthalpy in data set [2] was -34.6 kcal/mol.

Take GGCCGCGAAAGCGTTGCC ((((((....)))..))): the Tm in data set [1] turned out to be 56 °C. Further, the folding enthalpy in data set [2] was -16.8 kcal/mol.

Take GGTACACGAAAGTGCACC (((.(((....))).))): the Tm in data set [1] was 52.3 °C. Moreover, the folding enthalpy in data set [2] is -33.9 kcal/mol.

In the case of GGAATCGAAAGATGGTCC ((((((....)))..))), the Tm in data set [1] is 25.8 °C. The folding enthalpy in data set [2] was -8.55 kcal/mol.

As for GCTGTCGAAAGACGTAGC ((((((....)))..))), the Tm in data set [1] was determined as 48.1 °C. For the same sequence, the folding enthalpy in data set [2] is -22.7 kcal/mol.

Regarding AGTCAGAAATGACT (((((....))))), the Tm in data set [1] worked out at 43.3 °C. The folding enthalpy in data set [2] is -18.9 kcal/mol.

In the case of GATCCGGGTACGGATC ((((((....)))))), in data set [1], the Tm turned out to be 67.9 °C. The folding enthalpy in data set [2] is -36 kcal/mol.

On to GCTATACGAAAGTAAGC (((.(((....)))))), for which the Tm in data set [1] worked out at 40.6 °C. Also, in data set [2], the folding enthalpy was -22.3 kcal/mol.

As for GCGCAGCGAAAGCTAGGC ((..(((....)))..)), the Tm in data set [1] amounted to 39.7 °C. Also, the folding enthalpy in data set [2] is -5.67 kcal/mol.

In the case of GGGTCCACGAAAGTGCCC (((..(((....)))))), the Tm in data set [1] is 40.8 °C. For the same sequence, in data set [2], the folding enthalpy was -17.9 kcal/mol.

GGTCATGGAAACACGACC ((((.((....)).)))): the Tm in data set [1] was found to be 43 °C. In addition, in data set [2], the folding enthalpy was -37.1 kcal/mol.

For the sequence GGTTGTGGAAACGTAACC ((((..(....)..)))), the Tm in data set [1] is 35.7 °C. For the same sequence, the folding enthalpy in data set [2] is -24.3 kcal/mol.

For GTGTATGGAAACACACAC ((((.((....)).)))), the Tm in data set [1] is 38.1 °C. Further, the folding enthalpy in data set [2] is -26.1 kcal/mol.

For the sequence GATCGGAGGCCGATC ((((((...)))))), in data set [1], the Tm worked out at 55.8 °C. Also, the folding enthalpy in data set [2] is -40.3 kcal/mol.

Turning to GATCTCCGAAGAGATC ((((((....)))))), in data set [1], the Tm worked out at 54 °C. In data set [2], the folding enthalpy is -40.6 kcal/mol.

On to GCTTGCGAAAGCACAGC ((((((....))).))), for which, in data set [1], the Tm stood at 50.5 °C. Moreover, the folding enthalpy in data set [2] is -20.1 kcal/mol.

For GCCTGCGAAAGCACTGGC ((((((....)))..))), the Tm in data set [1] was determined as 49.9 °C. The folding enthalpy in data set [2] is -20 kcal/mol.

For GTGCAACGAAAGTTCCAC (((.(((....))).))), the Tm in data set [1] is 38.1 °C. Besides, in data set [2], the folding enthalpy is -10.3 kcal/mol.

In the case of GTCTATGGAAACGTAGAC (((((.(....).))))), the Tm in data set [1] turned out to be 43.7 °C. Besides, the folding enthalpy in data set [2] was -31.8 kcal/mol.

As for GGAGGGGGAAACCTCTCC ((((.((....)).)))), in data set [1], the Tm amounted to 51.3 °C. The folding enthalpy in data set [2] was -35.8 kcal/mol.

Turning to GCGTCCTTACGC ((((....)))), in data set [1], the Tm came out at 53.6 °C. Besides, the folding enthalpy in data set [2] was -23.6 kcal/mol.
